We go through 10 compounds from ChEMBL document CHEMBL1165965, “Synthesis and structure-activity relationships of 1,2,3,4-tetrahydropyrido[2,3-b]pyrazines as potent and selective inhibitors of the anaplastic lymphoma kinase” (Bioorg Med Chem, 2010).

The subject of experiment [1] is Mast/stem cell growth factor receptor Kit (Homo sapiens), P10721 [V559D,V654A]. Kind of experiment: Inhibition of KIT V559D,V654A mutant at 1 uM. In a few lines:
(§1)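 Single-concentration screen on the Ambit KINOMEscan platform, run against a panel of 250–400 kinases. Per-kinase inhibition was also summarized as S(90), the fraction of kinases inhibited by more than 90%.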

The target of experiment [2] is T1, Mitogen-activated protein kinase kinase kinase 6 (Homo sapiens) (UniProt O95382).
T1 sequence (whole entry): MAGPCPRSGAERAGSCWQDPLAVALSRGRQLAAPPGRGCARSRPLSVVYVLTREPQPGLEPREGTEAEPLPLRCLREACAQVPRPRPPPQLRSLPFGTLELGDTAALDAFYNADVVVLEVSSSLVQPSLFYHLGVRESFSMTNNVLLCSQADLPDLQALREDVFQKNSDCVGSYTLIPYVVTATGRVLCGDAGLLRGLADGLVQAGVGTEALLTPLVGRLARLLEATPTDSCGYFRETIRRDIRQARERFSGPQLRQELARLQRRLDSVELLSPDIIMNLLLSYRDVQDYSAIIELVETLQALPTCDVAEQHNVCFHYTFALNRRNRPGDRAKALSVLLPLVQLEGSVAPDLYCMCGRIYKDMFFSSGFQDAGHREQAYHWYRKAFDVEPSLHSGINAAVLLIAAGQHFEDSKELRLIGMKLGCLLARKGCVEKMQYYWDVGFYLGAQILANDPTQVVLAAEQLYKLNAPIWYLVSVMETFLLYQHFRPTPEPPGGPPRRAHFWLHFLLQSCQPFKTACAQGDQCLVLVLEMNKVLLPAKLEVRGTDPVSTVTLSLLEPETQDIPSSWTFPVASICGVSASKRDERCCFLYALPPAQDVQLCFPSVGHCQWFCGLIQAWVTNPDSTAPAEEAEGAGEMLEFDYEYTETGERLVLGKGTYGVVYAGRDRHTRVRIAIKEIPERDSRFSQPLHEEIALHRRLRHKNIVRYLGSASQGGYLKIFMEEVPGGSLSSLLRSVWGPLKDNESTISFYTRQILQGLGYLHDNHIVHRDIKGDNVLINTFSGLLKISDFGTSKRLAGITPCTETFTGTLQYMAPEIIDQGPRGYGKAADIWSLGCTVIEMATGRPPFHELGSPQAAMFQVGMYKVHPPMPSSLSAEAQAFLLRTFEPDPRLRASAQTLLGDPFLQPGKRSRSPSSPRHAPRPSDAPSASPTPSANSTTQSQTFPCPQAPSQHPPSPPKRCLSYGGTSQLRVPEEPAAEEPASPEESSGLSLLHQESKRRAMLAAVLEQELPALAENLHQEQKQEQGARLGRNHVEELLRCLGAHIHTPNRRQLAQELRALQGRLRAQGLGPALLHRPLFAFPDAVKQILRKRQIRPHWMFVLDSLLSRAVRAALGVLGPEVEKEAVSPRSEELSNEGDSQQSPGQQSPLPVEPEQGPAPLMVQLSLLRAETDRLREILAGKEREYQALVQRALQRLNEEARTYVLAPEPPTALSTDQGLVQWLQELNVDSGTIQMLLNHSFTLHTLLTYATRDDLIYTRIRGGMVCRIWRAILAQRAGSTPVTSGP
Kind of experiment: Inhibition of ASK2 at 1 uM.

For experiment [3], the target named is T2, Tyrosine-protein kinase ITK/TSK (Homo sapiens) (UniProt Q08881).
T2 sequence (whole entry): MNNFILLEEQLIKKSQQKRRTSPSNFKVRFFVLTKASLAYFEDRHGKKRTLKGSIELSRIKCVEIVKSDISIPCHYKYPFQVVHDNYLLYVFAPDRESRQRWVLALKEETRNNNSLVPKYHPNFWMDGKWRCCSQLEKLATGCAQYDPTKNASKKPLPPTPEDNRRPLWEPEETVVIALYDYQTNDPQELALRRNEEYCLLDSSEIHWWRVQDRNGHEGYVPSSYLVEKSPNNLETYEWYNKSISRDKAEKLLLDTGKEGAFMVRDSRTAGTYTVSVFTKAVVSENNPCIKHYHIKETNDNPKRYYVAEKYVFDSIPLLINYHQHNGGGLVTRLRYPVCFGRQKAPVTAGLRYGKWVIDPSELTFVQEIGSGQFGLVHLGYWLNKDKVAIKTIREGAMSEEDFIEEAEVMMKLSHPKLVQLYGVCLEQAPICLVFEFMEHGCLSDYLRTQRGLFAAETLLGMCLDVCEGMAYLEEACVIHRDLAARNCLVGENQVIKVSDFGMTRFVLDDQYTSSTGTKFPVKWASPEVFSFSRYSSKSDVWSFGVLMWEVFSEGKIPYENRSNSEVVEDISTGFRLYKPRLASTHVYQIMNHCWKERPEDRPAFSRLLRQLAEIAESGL
The experiment in a line: Inhibition of ITK at 1 uM. The essentials:
as §1

Experiment [4] concerns the target T3, Ephrin type-A receptor 1 (Homo sapiens) (UniProt P21709).
T3 sequence (whole entry): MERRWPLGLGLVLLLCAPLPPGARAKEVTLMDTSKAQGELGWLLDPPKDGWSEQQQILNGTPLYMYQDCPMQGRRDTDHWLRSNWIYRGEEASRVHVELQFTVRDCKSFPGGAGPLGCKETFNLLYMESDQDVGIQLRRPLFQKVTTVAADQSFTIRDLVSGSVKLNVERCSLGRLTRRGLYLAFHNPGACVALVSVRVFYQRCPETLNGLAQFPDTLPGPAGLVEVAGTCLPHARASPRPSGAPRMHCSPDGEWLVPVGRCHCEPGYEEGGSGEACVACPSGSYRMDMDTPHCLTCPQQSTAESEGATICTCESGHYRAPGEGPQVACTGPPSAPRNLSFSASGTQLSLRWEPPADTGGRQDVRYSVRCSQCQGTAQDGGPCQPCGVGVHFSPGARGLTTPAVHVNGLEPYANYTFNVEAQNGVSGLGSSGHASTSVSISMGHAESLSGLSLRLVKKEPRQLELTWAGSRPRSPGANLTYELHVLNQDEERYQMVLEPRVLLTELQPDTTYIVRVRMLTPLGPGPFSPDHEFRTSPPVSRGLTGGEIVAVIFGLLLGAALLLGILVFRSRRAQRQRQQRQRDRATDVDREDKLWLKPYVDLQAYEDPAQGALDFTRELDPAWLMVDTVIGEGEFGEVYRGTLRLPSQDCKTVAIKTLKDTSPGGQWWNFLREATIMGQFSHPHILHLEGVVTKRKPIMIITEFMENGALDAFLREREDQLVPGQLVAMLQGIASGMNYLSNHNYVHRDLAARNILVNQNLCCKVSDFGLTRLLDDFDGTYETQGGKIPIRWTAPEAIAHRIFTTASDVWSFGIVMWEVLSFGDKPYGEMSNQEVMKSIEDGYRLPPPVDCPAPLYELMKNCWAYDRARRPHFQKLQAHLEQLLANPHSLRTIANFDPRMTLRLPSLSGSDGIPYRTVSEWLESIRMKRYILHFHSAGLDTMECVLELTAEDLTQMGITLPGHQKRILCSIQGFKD
The experiment in a line: Inhibition of EPHA1 at 1 uM. The essentials: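 Single-concentration screen using Ambit Bioscience KINOMEscan technology across a panel of 250–400 kinases. Per-kinase inhibition from this screen was summarized as S(90), the fraction of kinases inhibited by more than 90%.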

SMILES strings stand for the structures. Where only a bound is given, the exact number is not on record here.

Chain of Mast/stem cell growth factor receptor Kit (Homo sapiens), P10721 [V559D,V654A] (P10721 whole entry V559D/V654A): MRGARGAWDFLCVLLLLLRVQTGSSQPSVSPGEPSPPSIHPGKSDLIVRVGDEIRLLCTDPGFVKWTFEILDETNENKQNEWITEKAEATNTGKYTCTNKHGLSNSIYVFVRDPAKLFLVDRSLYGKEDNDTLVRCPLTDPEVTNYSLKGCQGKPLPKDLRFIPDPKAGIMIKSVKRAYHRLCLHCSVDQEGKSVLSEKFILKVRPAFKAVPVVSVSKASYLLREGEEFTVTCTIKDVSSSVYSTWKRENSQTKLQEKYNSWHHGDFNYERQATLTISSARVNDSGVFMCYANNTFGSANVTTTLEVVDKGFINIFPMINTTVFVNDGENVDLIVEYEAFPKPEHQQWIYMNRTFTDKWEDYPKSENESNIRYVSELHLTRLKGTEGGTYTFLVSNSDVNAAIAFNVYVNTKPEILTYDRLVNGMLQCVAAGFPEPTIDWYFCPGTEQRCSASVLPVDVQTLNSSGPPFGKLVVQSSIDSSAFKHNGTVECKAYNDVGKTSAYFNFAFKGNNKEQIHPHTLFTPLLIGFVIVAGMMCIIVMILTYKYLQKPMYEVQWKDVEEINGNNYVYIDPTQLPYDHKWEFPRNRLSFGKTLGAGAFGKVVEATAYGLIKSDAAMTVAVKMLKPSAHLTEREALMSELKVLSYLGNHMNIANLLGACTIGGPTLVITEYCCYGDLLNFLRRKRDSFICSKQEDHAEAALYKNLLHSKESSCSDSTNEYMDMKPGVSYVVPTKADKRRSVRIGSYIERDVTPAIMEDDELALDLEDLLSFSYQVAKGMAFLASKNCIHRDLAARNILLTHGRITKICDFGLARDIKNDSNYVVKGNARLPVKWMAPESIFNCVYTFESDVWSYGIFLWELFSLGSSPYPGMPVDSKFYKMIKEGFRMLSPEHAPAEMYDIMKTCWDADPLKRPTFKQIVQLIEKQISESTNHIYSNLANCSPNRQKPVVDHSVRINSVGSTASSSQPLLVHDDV

As usually defined, the inhibition is the drop in the measured response relative to a control, in per cent. Read a low inhibition as a weak effect. Consider `FC(F)(F)c1ccc(Cl)cc1CN1CCNc2ncc(-c3ccnc(N4CCNCC4)c3)cc21`, for which the inhibition in experiment [1], in experiment [2], in experiment [3] and in experiment [4] was under 50% throughout.
For `CN1CCN(c2ccc(-c3cnc4c(c3)N(Cc3cc(F)ccc3F)CCN4)cn2)CC1`, the inhibition in experiment [1] was under 50%; in experiment [2] it was under 50%; in experiment [3], under 50%; in experiment [4] it was 62.1%.
For `CN1CCN(c2ccc(-c3cnc4c(c3)N(Cc3cc(Cl)ccc3Cl)CCN4)cn2)CC1`, the inhibition in experiment [1], in experiment [2], in experiment [3] and in experiment [4] was under 50% throughout.
In the case of `O=C(O)c1ccc(-c2cnc3c(c2)N(Cc2cc(Cl)ccc2C(F)(F)F)CCN3)cc1`, the inhibition in experiment [1], in experiment [3] and in experiment [4] was under 50% each time.
For the compound `CN1CCN(c2ccc(-c3cnc4c(c3)N(Cc3cc(Cl)ccc3C(F)(F)F)CCN4)cn2)CC1`, the inhibition in experiment [1], in experiment [2], in experiment [3] and in experiment [4] was under 50% in each case.
Consider `COC1CCN(C(=O)c2ccc(-c3cnc4c(c3)N(Cc3cc(Cl)ccc3C(F)(F)F)CCN4)cc2)CC1`, for which the inhibition in experiment [1], in experiment [2], in experiment [3] and in experiment [4] was under 50% each time.
Take `O=C(c1ccc(-c2cnc3c(c2)N(Cc2cc(Cl)ccc2C(F)(F)F)CCN3)cc1)N1CCC(N2CCCC2)CC1`: the inhibition in experiment [1] is under 50%; in experiment [2], under 50%; in experiment [3], under 50%; in experiment [4], 81%.
On to `CN1CCN(c2ccc(-c3cnc4c(c3)N(Cc3c(F)ccc(F)c3Cl)CCN4)cn2)CC1`, for which the inhibition in experiment [1], in experiment [2], in experiment [3] and in experiment [4] was under 50% throughout.
For `O=C(c1ccc(-c2cnc3c(c2)N(Cc2cc(Cl)ccc2C(F)(F)F)CCN3)cc1)N1CCCCC1`, the inhibition in experiment [1], in experiment [3] and in experiment [4] was under 50% throughout.
Turning to `CC(=O)N1CCN(c2cc(-c3cnc4c(c3)N(Cc3cc(Cl)ccc3C(F)(F)F)CCN4)ccn2)CC1`, the inhibition in experiment [1], in experiment [2], in experiment [3] and in experiment [4] was under 50% each time.
